Assay results taken from ChEMBL document CHEMBL1145917, “Neurosteroid analogues. 9. Conformationally constrained pregnanes: structure-activity studies of 13,24-cyclo-18,21-dinorcholane analogues of the GABA modulatory and anesthetic steroids (3alpha,5alpha)- and (3alpha,5beta)-3-hydroxypregnan-20-one” (J Med Chem, 2003).

What was measured:
[1] = molecular target: T1, GABA-A receptor; alpha-1/beta-2/gamma-2 (Rattus norvegicus) (UniProt P18508+P62813+P63138); experiment: In vitro current effect against rat GABA receptor alpha-1-beta-2-gamma-2 subunits expressed in Xenopus laevis oocytes at 0.1 uM (ratio +/- compound); type: cell-based; details: Oocyte
In short: (§1)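 Two-electrode voltage clamp at -70 mV, 2–5 days after injecting rat α1, β2 and γ2L cRNA (20–40 ng total, equal parts) into defolliculated stage V–VI oocytes held at 18 °C in ND96. Compound was co-applied with 2 μM GABA for 20 s and peak current measured. Value is the ratio of current with/without compound, from at least four oocytes.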

[2] = molecular target: T1, GABA-A receptor; alpha-1/beta-2/gamma-2 (Rattus norvegicus); experiment: In vitro current effect against rat GABA receptor alpha-1-beta-2-gamma-2 subunits expressed in Xenopus laevis oocytes at 10 uM (ratio +/- compound); type: cell-based; details: Oocyte; in short: as §1
[3] = molecular target: T1, GABA-A receptor; alpha-1/beta-2/gamma-2 (Rattus norvegicus); experiment: In vitro direct current effect against rat GABA receptor alpha-1-beta-2-gamma-2 subunits expressed in Xenopus laevis oocytes at 10 uM (ratio +/- compound, without GABA); type: cell-based; details: Oocyte
In short: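 Same oocyte α1β2γ2L voltage-clamp setup at -70 mV, with peak current over 20 s applications. Compound was applied at 10 μM without GABA. Directly gated current is expressed as a ratio to the current evoked by 2 μM GABA, from at least four oocytes.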

[4] = molecular target: T1, GABA-A receptor; alpha-1/beta-2/gamma-2 (Rattus norvegicus); experiment: In vitro current effect against rat GABA receptor alpha-1-beta-2-gamma-2 subunits expressed in Xenopus laevis oocytes at 1 uM (ratio +/- compound); type: cell-based; details: Oocyte; in short: as §1
[5] = molecular target: GABA-A receptor; anion channel; experiment: Non-competitive displacement of [35S]TBPS from picrotoxin binding site found in heterogeneous Gamma-aminobutyric acid A receptor in rat brain membranes.; type: cell membranes
In short: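 Rat brain membranes (washed P2, 0.5 mg/mL final protein) incubated 2 h at room temperature with 5 μM GABA, 2 nM [35S]TBPS and steroid from DMSO (final 1 nM–10 μM) in 200 mM NaCl/50 mM potassium phosphate, pH 7.4. Nonspecific binding defined with 200 μM picrotoxinin. Filtration, scintillation counting, Hill fit for IC50. Triplicate points, two or three curves per steroid.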

[6] = Loss of righting reflex in Xenopus laevis tadpole.; type: functional, frog; details: Amphibia, read-out: ED50 (the source's name)
In short: (§2)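 Groups of 10 early pre-limb-bud X. laevis tadpoles were placed in 100 mL oxygenated Ringer's containing compound at various concentrations. Compound came from a 10 mM DMSO stock, about 0.1% DMSO final. Loss of righting and loss of swimming responses were scored. EC50 and Hill coefficient n were taken from a Hill equation fit.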

[7] = Hill coefficient for displacement of [35S]TBPS.; type: functional
In short: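 Rat brain membrane P2 fraction washed three times in 200 mM NaCl / 50 mM potassium phosphate, pH 7.4. Assay used 0.5 mg/mL protein, 5 μM GABA, 2 nM [35S]TBPS and steroid at 1 nM–10 μM final (0.5% DMSO), 2 h at room temperature, then filtration and scintillation counting. Nonspecific binding was taken with 200 μM picrotoxinin. Triplicate points, 2–3 curves per steroid; Hill equation fit gives n.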

[8] = Hill coefficient for loss of righting response.; type: functional; in short: as §2
[9] = Loss of swimming behavior in Xenopus laevis tadpole.; type: functional, frog; details: Amphibia, read-out: ED50 (the source's name); in short: as §2
[10] = Hill coefficient for loss of swimming response.; type: functional; in short: as §2

SMILES	Ratio [1]	Ratio [2]	Ratio [3]	Ratio [4]	IC50 [5] [nM]	EC50 [6] [nM]	nHill [7]	nHill [8]	EC50 [9] [nM]	nHill [10]
C[C@]12CC[C@@H](O)C[C@@H]1CC[C@H]1C3CCC4C(=O)C=CC[C@@]43CC[C@@H]12 (single isomer, unassigned)	1.49	9.07	0.72	5.87	373	3380	1.17	-2.79	–	–
C[C@]12CC[C@@H](O)C[C@H]1CC[C@H]1[C@@H]3CCC4CCC(=O)C[C@@]43CC[C@@H]12 (stereo partly drawn)	0.97	3.17	0.01	1.03	899	1440	0.89	-3.02	3550	-17.5
C[C@]12CC[C@@H](O)C[C@@H]1CC[C@H]1[C@@H]3CCC4C=CC(=O)C[C@@]43CC[C@@H]12 (stereo partly drawn)	1.59	16.6	0.35	5.53	243	1280	0.89	-1.16	10000	-17
C[C@]12CC[C@@H](O)C[C@@H]1CC[C@@H]1[C@@H]2CC[C@]23C(=O)CCCC2CC[C@@H]13 (stereo partly drawn)	1.22	10.7	0.39	3.05	301	320	1.01	-1.75	1730	-36.5
C[C@]12CC[C@@H](O)C[C@H]1CC[C@@H]1[C@@H]2CC[C@]23C=CC(=O)C[C@H]2CC[C@@H]13	1.87	4.44	0.26	1.8	4750	560	0.95	-1.5	5480	-33.5
C[C@]12CC[C@@H](O)C[C@H]1CC[C@H]1C3CCC4C(=O)C=CC[C@@]43CC[C@@H]12 (single isomer, unassigned)	1.07	2.34	0.11	1.17	1570	2560	1.15	-1.59	8950	-19.8
C[C@]12CC[C@@H](O)C[C@H]1CC[C@@H]1[C@@H]2CC[C@]23C(=O)CCCC2CC[C@@H]13 (stereo partly drawn)	1.26	10.4	0.04	3.45	329	40	0.95	-4.97	890	-18.2
C[C@]12CC[C@@H](O)C[C@H]1CC[C@H]1[C@@H]3CCC4C(=O)CCC[C@@]43CC[C@@H]12 (stereo partly drawn)	0.93	1.51	-0.25	1.12	1780	940	1.36	-1.23	5480	-33.5
C[C@]12CC[C@@H](O)C[C@@H]1CC[C@H]1[C@@H]3CCC4CC(=O)CC[C@@]43CC[C@@H]12 (stereo partly drawn)	1.3	2.93	0.06	1.61	1440	2370	0.95	-2.02	–	–
C[C@]12CC[C@@H](O)C[C@@H]1CC[C@@H]1[C@@H]2CC[C@]23C=CC(=O)C[C@H]2CC[C@@H]13	1.12	5.07	-0.04	1.54	1260	730	1	-1.57	5480	-33.5
C[C@]12CC[C@@H](O)C[C@@H]1CC[C@@H]1[C@@H]2CC[C@]23C(=O)C=CC[C@H]2CC[C@@H]13	1.98	9.45	0.07	8.33	197	1200	1.03	–	2660	-24.2
C[C@]12CC[C@@H](O)C[C@@H]1CC[C@H]1[C@@H]3CCC4CCC(=O)C[C@@]43CC[C@@H]12 (stereo partly drawn)	1.39	6.49	0.32	1.64	334	1120	1.14	-1.75	3580	-16.7
CC(=O)[C@H]1CC[C@H]2[C@@H]3CC[C@H]4C[C@H](O)CC[C@]4(C)[C@H]3CC[C@]12C [BREXANOLONE]	1.26	9.65	0.37	3.89	–	420	0.89	-1.83	5500	-7.5
C[C@]12CC[C@@H](O)C[C@H]1CC[C@@H]1[C@@H]2CC[C@]23C(=O)C=CC[C@H]2CC[C@@H]13	1.36	21.4	0.2	3.15	105	400	0.9	-4.97	1000	-18.6
C[C@]12CC[C@@H](O)C[C@H]1CC[C@H]1[C@@H]3CCC4C=CC(=O)C[C@@]43CC[C@@H]12 (stereo partly drawn)	1.07	4.5	-0.02	1.83	268	1050	0.64	-16.6	2720	-22.1
C[C@]12CC[C@@H](O)C[C@H]1CC[C@H]1[C@@H]3CCC4CC(=O)CC[C@@]43CC[C@@H]12 (stereo partly drawn)	0.97	2.65	-0.1	1.11	3230	2470	0.73	-1.86	9430	-18.7
C[C@]12CC[C@@H](O)C[C@@H]1CC[C@H]1[C@@H]3CCC4C(=O)CCC[C@@]43CC[C@@H]12 (stereo partly drawn)	1.01	2.28	0	1.44	514	1360	0.84	-2.51	5450	-33.5
CC(=O)[C@H]1CC[C@H]2[C@@H]3CC[C@@H]4C[C@H](O)CC[C@]4(C)[C@H]3CC[C@]12C [ELTANOLONE]	1.2	9.77	0.06	2.82	–	63	0.57	-1.54	300	-6.93
